High-throughput results deposited in PubChem by Sanford-Burnham Center for Chemical Genomics.
The list is not random: actives were taken first. Their share in the collection is about 1.5%.
CCR6 antag: antagonists of human CCR6 receptor; P51684; CHO-K1 CCR6 PathHunter beta-arrestin, luminescence, CCL20-stimulated; inhibition, % at 20 µM; actives 0.49% (n = 340,000); AID 493098;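 active = compounds whose inhibition of the agonist-driven luminescence signal at 20 µM reaches about 50%, limit read from the data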;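 note: cells stimulated with CCL20 at 14 nM final; plate controls were DMSO with CCL20 for no effect and DMSO without agonist for full effect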
APJ antag: antagonists of human APJ apelin receptor | P35414 | CHO-K1 APJ beta-arrestin complementation, luminescence | inhibition, % at 20 µM | actives 0.32% (n = 330,000) | AID 2521;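 active = inhibition above about 40% at 20 µM, limit read from the data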;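 note: cells challenged with 10 nM apelin-13 agonist together with compound; plate controls were apelin-13 plus DMSO wells for no effect and DMSO wells lacking apelin-13 for full effect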
CXCR6 inh: blocks human CXCR6 beta-arrestin recruitment | O00574 | CHO-K1 PathHunter CXCR6 beta-arrestin, luminescence | inhibition, % at 20 µM | actives 0.36% (n = 360,000); in the data active = inhibition above about 34%, passing the limit was not always enough;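 note: antagonist mode with CXCL16 agonist at 10 nM final; 0% = 10 nM CXCL16 with DMSO and 100% = unstimulated wells without agonist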
Target sequence (O00574 whole entry, looked up): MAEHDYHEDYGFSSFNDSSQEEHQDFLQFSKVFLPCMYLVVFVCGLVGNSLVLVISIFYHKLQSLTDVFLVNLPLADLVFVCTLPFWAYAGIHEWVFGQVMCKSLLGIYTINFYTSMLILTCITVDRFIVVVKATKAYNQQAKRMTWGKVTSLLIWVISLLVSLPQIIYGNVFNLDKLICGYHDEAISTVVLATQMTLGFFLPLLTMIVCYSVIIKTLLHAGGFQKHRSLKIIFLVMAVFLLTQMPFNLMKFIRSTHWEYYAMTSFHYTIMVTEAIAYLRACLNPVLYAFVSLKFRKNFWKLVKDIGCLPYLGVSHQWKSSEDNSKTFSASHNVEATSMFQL
APJ ag: APJ receptor agonism; P35414; CHO-K1 APJ PathHunter beta-arrestin, luminescence; 0% DMSO wells, 100% apelin; activation, % at 20 µM; actives 0.11% (n = 330,000);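 active = activation more than six SD over the plate average, tested at 20 µM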;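 note: 0% = DMSO alone and 100% = apelin-13 at 10 nM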
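Test system: CHO-K1 APJ beta-arrestin complementation cell line. Amount: cell density 1000 per well. Controls: DMSO negative, 10 nM Apelin-13 positive. Signal: luminescent beta-gal fragment complementation, chemiluminescent substrate. Read-out basis: agonist-driven arrestin binding to APJ. Timing: compound stimulation 90 min at 25 °C, detection 60 min.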
EBI2 antag: antagonists of human EBI2 receptor | EBI2 beta-arrestin recruitment, luminescence, 7a,25-OHC stimulated | inhibition, % at 5 µM | actives 0.81% (n = 360,000) | AID 651636; in the data active = inhibition above about 38%;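 note: enzyme fragment complementation signal reports receptor beta-arrestin coupling in cells; 0% = agonist plus DMSO wells and 100% = wells without agonist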
EBI2 antag conf: EBI2 (human) antagonism, single concentration confirmation; EBI2 beta-arrestin luminescence, 7a,25-OHC antagonism; shares compounds with EBI2 antag; actives 29% (n = 2,400); inhibition, % at 5 µM; AID 651997;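 active = inhibition of at least 50%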
EBI2 agonist: EBI2 agonism counter-screen; 2,400 tested, under 10 active; activation, % at 5 µM; EBI2-expressing cells, agonist mode, luminescence, 60 min; 0% vehicle, 100% 7α,25-dihydroxycholesterol control; shares compounds with EBI2 antag;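 active = activation of at least 50%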
bGal cs: counter-screen for EBI2 antagonists: E. coli beta-galactosidase inhibition; actives 1% (n = 2,400); shares compounds with EBI2 antag; purified beta-galactosidase, luminescent Galacton Star, 15 min; AID 652176; inhibition, % at 5 µM;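 active = replicate-average signal at least 3 plate SD below neutral wells, shown as high inhibition, flagging enzyme-inhibiting false positives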;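 note: 0% = DMSO wells with enzyme and 100% = wells lacking enzyme; higher means stronger loss of beta-gal luminescence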
* = called active by the depositor; / = no result shown.

SMILES	CCR6 antag	APJ antag	CXCR6 inh	APJ ag	EBI2 antag	EBI2 antag conf	EBI2 agonist	bGal cs
O=S(=O)(c1ccc(Cl)cc1)N1CCC(N2CCOCC2)CC1	14	8	8	-1	5	/	/	/
Cc1cc(Br)c2c(c1)/C(=C/C(=O)c1cccs1)C(=O)N2	2	-52	-2	2	34	/	/	/
CCn1cc(C(=O)NCCCN(CC(C)C)CC(C)C)c(=O)c2cc(S(=O)(=O)N(C)C3CCCCC3)ccc21	5	1	8	1	9	/	/	/
COc1cc(/C=C/C(=O)O)ccc1O	8	4	-5	-2	-5	/	/	/
COc1ccccc1N1CCN(Cc2ccc(OC)c(OC)c2OC)CC1	6	1	-1	-5	-3	/	/	/
ON=C1CCN(c2ncc(C(F)(F)F)cc2Cl)CC1	-4	-12	-1	-3	-6	/	/	/
COc1ccc(N(CC(=O)NCCSc2ccccc2)S(C)(=O)=O)cc1	4	11	3	-2	63*	40	0	-12
O=C(Oc1ccc(-c2cnc3ccccc3n2)cc1)c1cc([N+](=O)[O-])ccc1Cl	12	-13	1	6	55*	12	0	4
CCN1CCN(c2cc(C)c3cc(NC(=O)CCC(=O)Nc4ccc(OC)c(OC)c4)ccc3n2)CC1	12	11	0	-2	-2	/	/	/
O=C(NCc1ccc2c(c1)OCO2)C1CCN(S(=O)(=O)c2ccc(Br)s2)CC1	-4	1	-4	3	44*	18	-1	-4
Cc1ccc(C(=O)N2CCN(c3ccc([N+](=O)[O-])c(NCc4ccco4)c3)CC2)cc1	15	-8	8	-4	42*	13	-1	-6
Cn1cc(S(=O)(=O)N2CCc3ccccc32)cc1C(=O)Nc1ccc(Cl)cc1	24	-2	-6	3	46*	14	-1	-11
CS(=O)(=O)N1CCN(C(=O)COc2ccc3ccccc3c2)CC1	7	-9	1	-1	79*	46	1	5
CC(=O)NCC1CCN(C(=O)C2CCC(=O)N(CCc3cccc(F)c3)C2)CC1 (configuration not stated)	-7	-16	5	-1	2	/	/	/
Cc1ccc(S(=O)(=O)NC(CCC(N)=O)C(=O)NCc2ccc3c(c2)OCO3)c(C)c1 (configuration not stated)	6	6	0	0	-8	/	/	/
Cc1nc(CS(=O)(=O)c2ccccc2)cc(Sc2ccc(Cl)cc2Cl)n1	11	10	3	-1	75*	53*	-1	8
COc1ccc(S(=O)(=O)N(C)C[C@H]2Oc3ccc(NC(=O)C4CC4)cc3C(=O)N([C@H](C)CO)C[C@@H]2C)cc1	11	8	3	0	-4	/	/	/
O=C(NCCN1CCOCC1)c1ccc(Cl)c(S(=O)(=O)NCc2ccccc2)c1	7	-8	-2	-2	-3	/	/	/
N#C/C(=C/C1=C(N2CCOCC2)C(=C/c2ccccc2)/CC1)C(=O)Nc1ccccc1F	45	/	30	/	21	/	/	/
COc1ccc([C@H]2CC(=O)C=C(c3cccc(Cl)c3)C2)cc1	17	5	-2	-4	42	/	/	/
Cc1oc(-c2ccc(Cl)cc2)cc1C(=O)NC1CCN(Cc2ccccc2)CC1	2	12	-2	-3	41*	18	-1	-13
O=C(Cn1nnc2c(sc3nc4c(c(-c5ccccc5)c32)CCC4)c1=O)c1ccccc1	9	-18	3	-2	29*	0	1	4
COC(=O)c1c(NC(NC(=O)CC(C)C)C(Cl)(Cl)Cl)sc2c1CCC2 (configuration not stated)	2	17	-2	1	64*	12	0	6
CC(=O)Nc1cc(-c2ccc(N(C)C)cc2)cn2c(-c3ccc(F)cc3)cnc12	/	/	-4	/	54*	54*	0	5
